# Tests used:
# Brain [1] = assay: Biodistribution in ddY mouse brain at 3.7 MBq, iv after 10 mins by gamma counting; format: ADME, organism-based; details: in vivo
# Outline: (§1)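 ddY male mice, seven weeks old, 20–25 g, received 3.7 MBq of tracer. Five animals per time point, up to 60 min, were killed by exsanguination. Blood and brain, or striatum and cerebellum, were excised, weighed and gamma-counted. Uptake is expressed as %ID/g of tissue.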
# Cerebellum = assay: Biodistribution in ddY mouse cerebellum at 3.7 MBq, iv after 30 mins by gamma counting; format: ADME, organism-based; details: in vivo, 0.5 h; outline: as §1
# Striatum [2] = assay: Biodistribution in ddY mouse striatum at 3.7 MBq, iv after 30 mins by gamma counting; format: ADME, organism-based; details: in vivo, 0.5 h; outline: as §1
# Striatum [3] = assay: Drug uptake in Wistar rat striatum at 10 mM after 30 mins by autoradiography analysis counting in presence of donepezil; format: ADME, tissue-based; details: 0.5 h, 10000 µM
# Striatum [4] = assay: Drug uptake in Wistar rat striatum at 2.2 […]/200 uL after 30 mins by autoradiography analysis; format: ADME, tissue-based; details: in vitro, 0.5 h
# Outline: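 Coronal brain sections (20 µm) from male Wistar rats were thaw-mounted on silane-coated slides. Sections were incubated with tracer in binding buffer for 30 min at 4°C, then washed with ice-cold buffer and water. They were exposed to imaging plates for 6 h alongside calibrated 11C standards.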
# Brain [5] = assay: Biodistribution in ddY mouse brain at 74 MBq, iv after 10 to 30 mins by PET analysis; details: in vivo
# Striatum [6] = assay: Biodistribution in ddY mouse striatum at 3.7 MBq, iv by gamma counting in presence of donepezil; details: in vivo
SMILES,Drug uptake (Brain [1]),Drug uptake (Cerebellum),Drug uptake (Striatum [2]),Drug uptake (Striatum [3]),Drug uptake (Striatum [4]),Drug uptake (Brain [5]),Drug uptake (Striatum [6])
COc1ccc2c3c1O[C@@H]1C[C@H](O)C=C[C@]31CCN([11CH3])C2,2.1 % ID/g,1.5 % ID/g,1.5 % ID/g,,,,
COc1ccc2c3c1O[C@H]1C[C@@H](O)C=C[C@@]31CCN([11CH3])C2,2.1 % ID/g,1.7 % ID/g,2.1 % ID/g,Not Active,Active,Active,1.3 % ID/g

# — ChEMBL document CHEMBL3098087, “Synthesis and evaluation of (-)- and (+)-[¹¹C]galanthamine as PET tracers for cerebral acetylcholinesterase imaging” (Bioorg Med Chem, 2014)
